# Measurements reported in paper PMC4131791 (Memórias do Instituto Oswaldo Cruz, 2014).
# System: Trypanosoma cruzi (Tulahuen strain) expressing β-galactosidase, trypomastigote and amastigote forms
# Format: cell-based
# Settings: L929, read-out: IC50 of the positive control
# How it was run: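 L929 fibroblasts were seeded at 4,000/well in phenol red-free RPMI-1640 with 10% FBS and glutamine, then left overnight at 37 °C with 5% CO2. Cells were infected with β-galactosidase Tulahuen trypomastigotes at 40,000/well for 2 h, and free parasites were washed out. After 48 h, test compound (about 100-2 µM, triplicate, from DMSO stocks) was added. After seven days of culture, 100 µM CPRG with 0.1% Nonidet P-40 was added overnight at 37 °C and A570 read. Results were expressed as % growth inhibition, with IC50 by linear interpolation. Benznidazole served as positive control.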
compound,measurement,value
"O=C(Cn1ccnc1[N+](=O)[O-])NCc1ccccc1 [Benznidazole, benznidazole]",IC50,1 µg/mL
